Source: PubChem BioAssay (Sanford-Burnham Center for Chemical Genomics)
The list is not random: actives were taken first. Their share in the collection is about 0.79%.
mIAP inh – blocks mouse intestinal alkaline phosphatase. purified mouse IAP, CDP-Star luminescence, 30 min. inhibition, % at 10 µM. 330,000 tested, 0.2% active. AID 2806;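 active means inhibition of at least 40% at 10 µM in the primary screen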;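 further: plate controls were DMSO with enzyme for no effect and no enzyme wells for full effect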
hIAP block – blocks human intestinal alkaline phosphatase; inhibition, % at 10 µM; P09923; 330,000 tested, 0.12% active; purified IAP, CDP-Star luminescence, 30 min; AID 2544;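 active means inhibition reaching a set limit with compound at 10 µM in the primary screen, cut at about 35% in these data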;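 further: plate controls were DMSO wells with enzyme for no effect and no-enzyme buffer wells for full effect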
Target sequence (P09923 whole entry, looked up): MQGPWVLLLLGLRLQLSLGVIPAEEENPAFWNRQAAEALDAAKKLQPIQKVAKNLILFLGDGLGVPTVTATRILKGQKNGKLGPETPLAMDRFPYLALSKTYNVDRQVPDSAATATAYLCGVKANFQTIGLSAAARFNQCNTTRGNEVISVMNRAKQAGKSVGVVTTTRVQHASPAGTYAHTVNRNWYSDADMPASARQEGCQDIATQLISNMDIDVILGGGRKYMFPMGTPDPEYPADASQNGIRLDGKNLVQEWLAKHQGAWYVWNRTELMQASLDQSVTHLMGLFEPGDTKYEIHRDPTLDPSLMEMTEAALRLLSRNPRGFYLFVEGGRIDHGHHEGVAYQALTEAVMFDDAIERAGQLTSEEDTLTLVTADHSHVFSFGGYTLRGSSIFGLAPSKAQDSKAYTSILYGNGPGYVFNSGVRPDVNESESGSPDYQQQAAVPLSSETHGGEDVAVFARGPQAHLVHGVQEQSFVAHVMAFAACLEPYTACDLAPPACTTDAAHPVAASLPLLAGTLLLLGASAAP
hIAP activ – increases human intestinal alkaline phosphatase activity; P09923; 330,000 tested, 0.16% active; activation factor at 10 µM; purified human IAP, CDP-Star luminescence, 30 min; stronger effect = higher value; 1 = vehicle-only enzyme, 0 = enzyme-free background;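 active means activation factor of the enzyme at least 2-fold when tested at 20 µM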
bIAP inhibitor – intestinal alkaline phosphatase (bovine) inhibition; purified bovine IAP, CDP-star luminescence, 30 min; 190,000 tested, under 10 active; inhibition, % at 20 µM;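 active means over 50% inhibition of intestinal alkaline phosphatase at 20 µM in the single-dose screen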
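Assay system – bovine IAP enzyme · Quantity – bovine IAP at 1/65,000,000 final dilution · Detection – CDP-star luminescence signal · Times – 30 min reaction at room temperature · Also added – CDP-star substrate at 30 µM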
mIAP activ – mouse IAP activation. AID 2805. 330,000 tested, 0.24% active. activation factor at 10 µM. muIAP, CDP-Star luminescence, 30 min; stronger effect = higher value; 1 = vehicle-only enzyme signal, 0 = enzyme-free wells;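 active means activation factor of at least 2 at 20 µM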
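Assay system: mouse IAP enzyme / Compound: DMSO-dissolved test compounds / Timing: 30 min, room temperature / Measured by: luminescence from enzymatic CDP-Star hydrolysis / Control set: DMSO-only wells, enzyme-free buffer wells as negative control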
bIAP activator – intestinal alkaline phosphatase (bovine) activation; 200,000 tested, 0.17% active; AID 1016; activation factor at 20 µM; purified bovine IAP, CDP-star luminescence, 30 min; stronger effect = higher value; fold of DMSO-control signal, blank-subtracted;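 active means activation factor of 2 or more at 20 µM, a signal rise over negative controls twice the positive control's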
mIAP inh confirm – mouse IAP inhibition confirmation. shares compounds with mIAP inh. inhibition, % at 10 µM. purified mouse IAP, CDP-Star luminescence, 30 min. AID 434971. 11,000 tested, 4.7% active;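 active means inhibition of at least 40% at 10 µM in either of the two replicates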;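 further: plate controls were DMSO wells with enzyme for no effect and buffer wells lacking enzyme for full effect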
* hit, by the source's call; i = inactive; . = not tested or not shown.

SMILES	mIAP inh	hIAP block	hIAP activ	bIAP inhibitor	mIAP activ	bIAP activator	mIAP inh confirm
Cc1cccn2c(=O)c(C=O)c(Sc3ncccn3)nc12	1.6	6.2	0.938	1.5	0.984	1	.
CCOC(=O)CSC1=Nc2ccccc2C2=NC(CC(=O)NCc3ccc4c(c3)OCO4)C(=O)N12 (stereo not given)	44.2*	20.1	0.799	-1.9	0.558	1	58.9*
Cc1cccc(C2=NN(c3ccccc3)[C@H](CO)[C@H]2c2ccccc2)c1	-120.4	.	.	.	2.2*	.	-107.2
CCOc1ccc(S(=O)(=O)NCCC(=O)NCC(c2ccc(OC)cc2)N2CCCCC2)cc1 (stereo not given)	7.7	13.1	0.869	.	0.923	.	.
Cc1ccc(NC(=O)NC2(C(=O)NCc3ccccc3)CCCCC2)cc1	-174.6	19.5	0.805	7.9	2.75*	0.9	-131.0
O=C1CSC(=S)N1N1C(=O)c2cccc([N+](=O)[O-])c2C1=O	57.0*	-9.7	1.1	49.1	0.43	0.5	67.7*
COc1ccc(CN2CCN(C(=O)Cn3nc(C(=O)O)c4ccccc4c3=O)CC2)cc1F	6.0	7.5	0.925	.	0.94	.	.
CCOc1cc(/C=C2/C(=O)NN(c3cccc(Cl)c3)C2=O)ccc1O	16.5	32.9	0.671	.	0.835	.	.
O=C(CNc1cccc2ccccc12)N/N=C/C=C/c1ccco1	61.3*	10.3	0.897	14.4	0.387	0.9	58.6*
O=C(NCc1ccc2c(c1)CCO2)Nc1cccc(C(F)(F)F)c1	-277.8	9.1	0.909	.	3.78*	.	-143.5
O=C1c2ccccc2-c2onc3c(N4CCN(CCO)CC4)cc(N4CCN(C(=O)c5ccco5)CC4)c1c23	3.4	16.0	0.84	.	0.966	.	.
O=C(NCCN1CCCCC1)/C(=C/c1ccco1)NC(=O)c1ccccc1	-2.1	-3.0	1.03	.	1.02	.	.
CCC1CCC(NC(=O)Nc2cccc(OC)c2)CC1 (stereo not given)	-119.9	-19.4	1.19	-13.7	2.2*	1.1	-137.0
CSc1cccc(NC(=O)C2CCN(S(=O)(=O)c3ccc(F)cc3)CC2)c1	-204.8	-39.7	1.4	-17.0	3.05*	1.2	-97.7
Cc1cc(C)cc(C(=O)Nc2ccc(N3CCCC3)cc2)c1	4.4	7.9	0.921	-16.4	0.956	1.2	.
COc1ccc(NC(=O)C2CCC(C(C)(C)C)CC2)cc1S(=O)(=O)N1CCOCC1 (stereo not given)	-19.0	11.3	0.887	.	1.19	.	.
CCC(C(=O)NCCC(C)C)n1ccc2cc(S(=O)(=O)N3CCCCC3)ccc21 (stereo not given)	-169.5	-13.9	1.14	.	2.69*	.	-159.1
COCc1ccc(C(=O)OC(C)C(=O)Nc2c(C)n(C)n(-c3ccccc3)c2=O)cc1 (stereo not given)	-2.0	2.0	0.98	.	1.02	.	.
Cc1ccc(C2C(C#N)=C(N)SC(N)=C2C#N)o1	44.2*	6.9	0.931	5.7	0.558	0.9	45.4*
Oc1ccc(/C=N/Nc2cc(N3CCOCC3)nc(N3CCOCC3)n2)cc1O	42.1*	-11.3	1.11	3.9	0.579	1	63.3*
CCOC(=O)c1sc(N=NC2=C(O)CC(C)(C)CC2=O)c(C(=O)OCC)c1C	-297.1	-24.9	1.25	-10.5	3.97*	1.1	-209.7
C[C@H](CO)N1C[C@H](C)[C@@H](CN(C)C(=O)Nc2ccccc2)Oc2ccc(NC(=O)Nc3ccccc3)cc2C1=O	-207.3	-12.6	1.13	.	3.07*	.	-122.6
O=C(O)c1ccc(CSc2n[nH]c(-c3ccco3)n2)cc1	57.7*	-5.2	1.05	11.7	0.423	0.9	86.3*
CCOC(=O)c1ccc(N2CCN(c3ccccc3F)CC2)c(NC(=O)Nc2ccccc2)c1	i	-41.7	1.42	2.8	6.6*	1	-213.6
COc1ccccc1NC(=O)CCNS(=O)(=O)c1ccc2[nH]c(=O)oc2c1	41.3*	-21.0	1.21	.	0.587	.	73.5*
SMILES	mIAP inh	hIAP block	hIAP activ	bIAP inhibitor	mIAP activ	bIAP activator	mIAP inh confirm
COc1ccc(-c2n(Cc3ccccc3)c3ccccc3[n+]2Cc2ccccc2)cc1	12.4	2.3	0.977	15.8	0.876	0.8	.
Cc1c(Br)c(O)c(Br)c2sc(=O)oc12	59.0*	-8.9	1.09	.	0.41	.	65.4*
COC(=O)c1ccc(NC(=O)Nc2cccc(F)c2)cc1	-160.2	-1.1	1.01	11.2	2.6*	0.9	-97.4
Cc1ccc(C)c(OCCC(=O)Nc2cc(S(=O)(=O)N3CCCCC3)ccc2C)c1	-47.6	0.8	0.992	.	1.48	.	.
CCOC(=O)C1CCN(S(=O)(=O)CCNC(=O)c2ccc(F)cc2)CC1	5.4	20.4	0.796	.	0.946	.	.
Cn1c(=O)c2c(nc(NC3CCCCC3)n2CC(=O)C23CC4CC(CC(C4)C2)C3)n(C)c1=O	-100.1	-23.4	1.23	-0.7	2*	1	-464.6
COC(=O)CSc1nc2cc3c(cc2cc1C)OCO3	6.4	1.8	0.982	12.9	0.936	0.9	.
COc1ccc(CN2CCC(n3nccc3NC(=O)C3CCCC3)CC2)cc1	-18.2	-95.4	1.95	.	1.18	.	.
O=C(Nc1cccc(Cl)c1)Nc1cccc(Cl)c1	-162.7	-8.8	1.09	-16.0	2.63*	1.2	-220.9
C[C@H](CO)N1C[C@H](C)[C@@H](CN(C)S(=O)(=O)c2cccs2)Oc2ccc(NC(=O)NC3CCCCC3)cc2C1=O	-263.6	1.6	0.984	.	3.64*	.	-160.2
CCOc1ccc(S(=O)(=O)Nc2cc(Sc3ncn[nH]3)c3oc(=O)sc3c2)cc1	71.7*	13.1	0.869	-35.2	0.283	1.4	82.0*
NNC(=O)c1oc2nc(-c3ccco3)cc(-c3ccco3)c2c1N	62.4*	7.8	0.922	.	0.376	.	71.8*
N#Cc1cc(Oc2ccc3ccccc3c2)c(-n2nnc3ccccc32)cc1C#N	2.8	13.3	0.867	25.3	0.972	0.7	.
CC(=O)c1cccc(N(C(=O)c2csnn2)C(C(=O)NC2CCCC2)c2ccccc2)c1 (stereo not given)	2.5	-5.0	1.05	.	0.975	.	.
COc1ccccc1/C=c1\sc2nc(-c3ccccc3OC)nn2c1=O	11.4	14.1	0.859	27.4	0.886	0.7	.
Cc1cc(C)cc(NC(=O)C2CCN(S(=O)(=O)c3ccc4c(c3)NC(=O)C(C)S4)CC2)c1 (stereo not given)	-145.1	-43.5	1.44	.	2.45*	.	-96.0
CCC1=NN2C(=N)/C(=C\c3ccc(SCc4ccco4)o3)C(=O)N=C2S1	74.1*	17.1	0.829	12.7	0.259	0.9	72.0*
O=C1CC(=O)N(Cc2ccco2)C(=S)N1	70.3*	21.1	0.789	-8.9	0.297	1.1	74.9*
Cc1ccc(NC(=O)NCC2CCN(Cc3cc(C)ccc3Cl)CC2)c(C)c1	-390.6	-49.0	1.49	-9.1	4.91*	1.1	-86.8
COCCCN1C(=O)c2ccc(C(=O)N3CCN(c4ccccc4OC)CC3)cc2C1=O	-4.1	-2.3	1.02	.	1.04	.	.
O=c1nc2s/c(=C\c3ccco3)c(=O)n2nc1Cc1ccc(F)cc1	46.3*	13.3	0.867	12.0	0.537	0.9	58.1*
Nc1ncncc1-c1ccc2ccccc2c1	-6.5	7.5	0.925	.	1.06	.	.
